Data on 22 compounds can be found in ChEMBL document CHEMBL1135934, “Structure-activity relationships of methoctramine-related polyamines as muscular nicotinic receptor noncompetitive antagonists. 2. Role of polymethylene chain lengths separating amine functions and of substituents on the terminal nitrogen atoms” (J Med Chem, 2002).

Each structure is given as a SMILES string.

The nature of assay [1]: Antagonism of carbachol action on nAChR of isolated frog rectus abdominus. Type of assay: functional, tissue-based, Rectus abdominis muscle.
Assay [2] has as its target Muscarinic acetylcholine receptor M3 (Cavia porcellus) (UniProt Q8VH26). Nature of the assay: Antagonist affinity at muscarinic acetylcholine receptor (mAChR) of guinea pig longitudinal ileum (M3). The assay is classed as functional, tissue-based. Put shortly: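 Guinea pig ileum (either sex, 200-400 g) in a 15 mL organ bath of physiological salt solution, gassed 5% CO2/95% O2, pH 7.4. Arecaidine propargyl ester curves (0.01-0.5 µM) were run at 30 min intervals, with the first discarded and the second taken as control. A repeat curve followed 60 min antagonist. pK came from graphical EC50 dose ratios by the Furchgott equation.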

Assay [3] deals with Muscarinic acetylcholine receptor M2 (Cavia porcellus). In words: Antagonist affinity at muscarinic acetylcholine receptor (mAChR) of guinea pig left atrium (M2). The settings on record: Cardiac atrium.
The target in assay [4] is Acetylcholine receptor (Torpedo californica) (UniProt P02710+P02712+P02718+P02714). The note with it: Tetronarce californica; Electric organ.

Chain of Muscarinic acetylcholine receptor M3 (Cavia porcellus) (Q8VH26 1-587): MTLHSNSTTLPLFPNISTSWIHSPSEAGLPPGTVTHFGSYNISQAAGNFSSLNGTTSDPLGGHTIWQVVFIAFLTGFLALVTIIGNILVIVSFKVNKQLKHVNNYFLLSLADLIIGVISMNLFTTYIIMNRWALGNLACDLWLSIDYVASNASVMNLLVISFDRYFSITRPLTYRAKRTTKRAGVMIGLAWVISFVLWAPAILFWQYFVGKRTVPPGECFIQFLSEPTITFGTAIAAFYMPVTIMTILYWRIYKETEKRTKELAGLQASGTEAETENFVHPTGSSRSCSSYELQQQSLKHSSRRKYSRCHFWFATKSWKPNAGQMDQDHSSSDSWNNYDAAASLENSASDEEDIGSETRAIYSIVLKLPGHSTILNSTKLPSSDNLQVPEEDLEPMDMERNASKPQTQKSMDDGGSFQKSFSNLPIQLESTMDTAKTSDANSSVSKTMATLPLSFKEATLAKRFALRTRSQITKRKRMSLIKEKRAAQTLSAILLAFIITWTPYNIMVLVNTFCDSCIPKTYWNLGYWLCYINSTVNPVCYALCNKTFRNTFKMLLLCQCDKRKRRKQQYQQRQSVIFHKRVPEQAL

`COc1ccccc1CNCCCNCCCCCCNCCCCCCCCCCCCNCCCCCCNCCCNCc1ccccc1OC`: the “Log IC50” value in assay [1] is on record as -6.66. The pKB in assay [2] was under 5; in assay [3], 6.5. For the same compound, in assay [4], the pKapp amounted to 7.04.
For `[N-]=[N+]=Nc1ccc(C(=O)NCCCNCCCCCCNCCCCCCCCNCCCCCCN)c(O)c1` the same measures were -6.39, 7.35, 7.01 and 5.46.
`CCCC(=O)N[C@H](Cc1ccc(O)cc1)C(=O)NCCCNCCCCCCNCCCCCCNCCCCCCNCc1ccccc1OC`: the “Log IC50” value in assay [1] was -5.48. Also, the negative logarithm of the KB (pKB) is 5.08 in assay [2] and 5.87 in assay [3]. The same compound showed a pKapp in assay [4] of 6.12.
On to `COc1ccc2cc(C(=O)NCCCNCCCCCCNCCCCCCCCNCCCCCCNCc3ccccc3OC)c(=O)oc2c1`, for which the “Log IC50” value in assay [1] is recorded as -6.21. In assay [2], this compound came in with a negative-log KB (pKB) of 6.19. This compound also displayed a pKapp in assay [4] of 6.41.
With `COc1ccc2cc(C(=O)NCCCNCCCCCCNCCCCCCCCNCCCCCCNCc3cc(I)ccc3OC)c(=O)oc2c1`, the “Log IC50” value in assay [1] was -7.11. Also, the negative-log KB (pKB) in assay [2] stood at 5.68. The compound further gave a pKapp in assay [4] of 6.8.
For `COc1ccccc1CN(C)CCCCCCN(C)CCCCCCCCN(C)CCCCCCN(C)Cc1ccccc1OC`, the “Log IC50” value in assay [1] is listed as -5.88. The pKB was under 5 in assay [2] and 6.79 in assay [3].
Take `COc1ccccc1CNCCCCCCOCCCCCCCCOCCCCCCNCc1ccccc1OC`: the “Log IC50” value in assay [1] is -5.14. Besides, the negative-log KB (pKB) in assay [2] and in assay [3] was under 5 each time.
Regarding `[N-]=[N+]=Nc1ccc(C(=O)NCCCNCCCCCCNCCCCCCCCNCCCCCCNCCCNC(=O)c2ccc(N=[N+]=[N-])cc2O)c(O)c1`, in assay [1], the “Log IC50” value is reported as -5.8. In assay [4], this compound came in with a pKapp of 5.86.
Regarding `CCCC(=O)N[C@H](Cc1ccc(O)cc1)C(=O)NCCCNCCCCCCNCCCCCCNCCCCCCN`, the “Log IC50” value in assay [1] was -5.62. Moreover, the pKB in assay [2] is 5.16; in assay [3], under 5. The compound further registered a pKapp in assay [4] of 4.63.
The like results for `COc1ccccc1CNCCCCCCNCc1ccc(-c2ccc(-c3ccc(CNCCCCCCNCc4ccccc4OC)cc3)cc2)cc1` were, in that order, -6.3, under 5, under 5 and 6.35.
Take `CCCC(=O)N[C@H](Cc1ccc(O)cc1)C(=O)NCCCNCCCCCCNCCCCCCCCCCCCNCCCCCCNCc1ccccc1OC`: the “Log IC50” value in assay [1] is reported as -6.27. This compound also displayed a pKapp in assay [4] of 5.89.
Regarding `COc1ccccc1CNCCCCCCNCCCCCCNCCCCCCNCCCCCCNCc1ccccc1OC`, the “Log IC50” value in assay [1] was -6.68. The negative-log KB (pKB) in assay [2] was 5.3; in assay [3], 6.98.
For the compound `COc1ccccc1CNCCCNCCCCCCNCCCCCCCCNCCCCCCNCCCNCc1ccccc1OC`, in assay [1], the “Log IC50” value is recorded as -6.44. In addition, the negative logarithm of the KB (pKB) in assay [2] and in assay [3] was under 6 in each case. The compound also showed a pKapp in assay [4] of 6.66.
With `COc1ccccc1CNCCCCCCNCCCCCCCCCCCCNCCCCCCNCc1ccccc1OC`, the “Log IC50” value in assay [1] is on record as -7.02. For the same compound, the pKB was found to be 5.98 in assay [2] and 7.35 in assay [3]. For the same compound, in assay [4], the pKapp turned out to be 5.66.
For `[N-]=[N+]=Nc1ccc(C(=O)NCCCNCCCCCCNCCCCCCCCCCCCNCCCCCCNCCCNC(=O)c2ccc(N=[N+]=[N-])cc2O)c(O)c1`, the “Log IC50” value in assay [1] is reported as -6.17. In addition, in assay [4], the pKapp is 5.72.
Consider `CCCC(=O)NC(Cc1ccc(O)cc1)C(=O)NCCCNCCCCNCCCN` (stereo unspecified), for which the “Log IC50” value in assay [1] was -4.62. In assay [2], the pKB was under 5. Also, the pKapp in assay [4] worked out at 3.94.
For `COc1ccccc1CNCCCCCCNCCCCCCCCNCCCCCCNCc1ccccc1OC` [METHOCTRAMINE] the same measures were -5.93, 6.14 and 6.21.
Take `c1ccc(C(CNCCCCCCNCCCCCCCCNCCCCCCNCC(c2ccccc2)c2ccccc2)c2ccccc2)cc1`: in assay [1], the “Log IC50” value is given as -6.31. The negative-log KB (pKB) amounted to 5.4 in assay [2] and 5.98 in assay [3].
On to `CCCC(=O)N[C@H](Cc1ccc(O)cc1)C(=O)NCCCNCCCCCCNCCCCCCCCCCCCNCCCCCCN`, for which the “Log IC50” value in assay [1] is -6.3. In assay [4], this compound yielded a pKapp of 5.28.
As for `COc1ccccc1CCNCCCCCCNCCCCCCCCNCCCCCCNCCc1ccccc1OC`, in assay [1], the “Log IC50” value is -5.36. In addition, the results for the pKB in assay [2] and in assay [3] were 5.32 and 6.64, respectively.
For the compound `COc1ccccc1CNCc1ccc(CNCCCCCCCCCCCCNCc2ccc(CNCc3ccccc3OC)cc2)cc1`, in assay [1], the “Log IC50” value was -6.43. Further, the pKB in assay [2] and in assay [3] was under 5 throughout. Also, the pKapp in assay [4] is 6.19.
With `COc1ccccc1CNCCCNCCCCCCNCCCCCCNCCCCCCNCCCNCc1ccccc1OC`, the “Log IC50” value in assay [1] is recorded as -6.42. The values for the pKB in assay [2] and in assay [3] were under 5 and 6.15, respectively. Moreover, the pKapp in assay [4] was 6.4.

By pKB is commonly meant the negative decadic logarithm of the KB, by convention in mol/L. Lower therefore signals a high KB.
